# Screens deposited in PubChem BioAssay by several laboratories.
# Most compounds without a hit are left out; they make up all but 9.2% or so of the library.
# bCat KO growth: beta-catenin-lacking colon tumor cell growth suppression | HCT116 beta-catenin knockout viability, CellTiter-Glo, 60 h; hits give low values | viability, % at 10 µM | actives 1.5% (n = 140,000) | AID 818;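 active means viability at or under a set limit, the compound median less 4 SD, cut at about 6% in these data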;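 further: 0% = Hyamine 1622 control at 20 µM and 100% = untreated cell control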
# Dynein transport: dynein cargo transport inhibition. 3617.4 mouse cells, GR-EGFP nuclear translocation imaging; test concentration mostly 20 µM; stimulated with dexamethasone, 1 µM; hits give low values. z-score, hits read low. actives 0.47% (n = 220,000). AID 1381;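 active means plate z-score of nuclear minus cytoplasmic receptor signal below a set negative limit, without overly bright fluorescence or cell loss, cut at about -3.5 in these data, passing the limit was not always enough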;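 further: z-score of nuclear minus cytoplasmic ring GR-EGFP intensity difference per well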
#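 Also added – dexamethasone, 1.0 µM final · Buffer or medium – tet-free, stripped-serum medium · Schedule – induction 48 h, compound 1 h, agonist 30 min · Detection – formaldehyde fixation, Hoechst nuclear stain, 10x automated fluorescence imaging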
# Autophagy mod: alters autophagy in cells; MEF GFP-LC3 puncta imaging; test concentration mostly 10 µM; calls only at 10 µM (by protocol); actives 0.98% (n = 190,000); AID 463193;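 active means percentage of spot-positive cells more than 3 SD above its plate mean, without a fluorescence outlier flag or 80% toxicity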;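 further: spot-positive cell cutoff set from DMSO-treated cells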
# L major viab: inhibitors of Leishmania major promastigote growth; Leishmania major promastigotes, resazurin fluorescence viability; inhibition, % at 10 µM; actives 9% (n = 200,000); AID 1063; in the data active means inhibition above about 50%;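 further: promastigotes grown with compound for 44 hours at 28 °C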
# HCT116 PTEN-null: growth suppressors of cells with PTEN tumor suppressor deletion. HCT116 PTEN-null viability, CellTiter-Glo, 60 h; hits give low values. viability, % at 10 µM. actives 1.2% (n = 140,000). AID 827;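 active means viability at or below a set limit, 4 SD under the median of all tested compounds, cut at about 3.7% in these data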;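 further: PTEN knockout HCT116 line with beta catenin targeted HCT116 as companion control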
# * marks the source's active call; other numbers are inactive results; i = inactive; x = not tested or not shown; + = active, no number.
SMILES,bCat KO growth,Dynein transport,Autophagy mod,L major viab,HCT116 PTEN-null
COc1cccc(Oc2c(C)oc3c(CN4CCCC4)c(O)ccc3c2=O)c1,x,-1.1,x,x,x
CC1(C)CC(=O)C(N=Nc2cc(S(=O)(=O)N3CCOCC3)ccc2Cl)=C(O)C1,x,-0.16,x,x,x
CCc1cccc2c1NC(=O)C21N2CCCC2C(C(=O)c2ccc3ccccc3c2)C12C(=O)Nc1ccccc12 (stereo not given),9,-0.19,i,82*,6
Cn1c(C(=O)N(Cc2ccccc2)Cc2cccs2)cc2sccc21,86,-0.47,i,2,83
Cc1cc(O)c(/C=N/Nc2ccc(Cl)cc2)c(=O)o1,89,-0.21,i,98*,90
CCOc1ccc(NC(=O)c2nsc(Cl)c2Cl)cc1,x,0.97,+,-3,x
CCOc1ccc(NC(=O)COc2ccc(C(=O)NCCc3ccccc3)cc2)cc1,89,2.5,i,9,97
CC/C(=C\c1oc2cc3ccccc3cc2[n+]1CC)Nc1ccccc1,x,-0.87,i,100*,x
CC(C)CC(c1nnnn1C1CCCCC1)N1CCN(c2ncccn2)CC1 (stereo not given),93,-0.69,i,63*,83
O=C(Nc1ccc(Cc2ccc(NC(=O)C3CC3)c(O)c2)cc1O)C1CC1,83,0.62,i,52*,94
CCOc1cc(NC(=O)c2cnccn2)c(OCC)cc1NC(=O)c1cccc(F)c1,x,1.3,+,4,x
CCOC(=O)N1CCN(c2ccc(N3C(=O)CCCC3=O)cc2[N+](=O)[O-])CC1,x,-0.56,i,-6,x
S=c1[nH]nc(-c2ccc3ccccc3n2)n1-c1ccc2ncccc2c1,89,-0.029,i,88*,100
O=C(Oc1oc(-c2ccco2)nc1C=Nc1ccccc1)c1ccco1,101,-3.2,i,-6,95
CNCc1ccccc1OCc1ccccc1F,x,0.26,i,8,x
O=c1[nH]c(NNC(=S)NC2CCCCC2)nc2c1C1(CCCC1)Cc1ccccc1-2,x,-1.1,x,x,x
COc1ccc(C(=O)c2ccc(N3CCOCC3)c([N+](=O)[O-])c2)cc1,x,-0.55,i,8,x
CCC(C)(C)NC(=O)Cc1ccc(C)cc1,92,2.6,i,1,105
CCC1C/C(=C\c2cccnc2)C(=O)/C(=C/c2cccnc2)C1 (stereo not given),2.2*,-3.5,i,100*,1.5*
Cc1cccc(N2CCN(C(=O)c3cc(C)oc3C)CC2C)c1 (stereo not given),80,0.38,i,56*,72
CC1CC(=O)C(C2c3ccccc3CCN2C(=O)CCl)C(=O)C1 (stereo not given),92,0.11,i,51*,93
Cc1cc(C)c(CN2CCC(CO)(CCOc3ccccc3)CC2)cc1C,x,-0.21,i,60*,x
COc1ccc(Nc2nnc(-c3ccc(N4CCOCC4)c([N+](=O)[O-])c3)c3ccccc23)cc1,41,-0.017,i,57*,52
CCCCn1c(NC(=O)c2ccccc2)nc2ccccc21,17,-0.43,i,96*,12
COc1ccc(NS(=O)(=O)c2cccc(C(=O)NNC(=O)c3cc(C)oc3C)c2)cc1,82,-0.25,i,-9,100
SMILES,bCat KO growth,Dynein transport,Autophagy mod,L major viab,HCT116 PTEN-null
COc1ccc(-c2[nH]ncc2CN(CC2CCC(=O)N2)C(C)C)cc1F (stereo not given),x,0.76,i,1,x
CC1CC(C)CN(S(=O)(=O)c2ccc(NC(=S)NC(=O)c3ccccc3)cc2)C1 (stereo not given),81,0.066,i,-1,77
O=C(NC(Cc1c[nH]c2ccccc12)C(=O)Nc1ccc(F)c([N+](=O)[O-])c1)c1cccs1 (stereo not given),52,-0.62,i,65*,41
CCC(SCC(=O)OC)C(=O)Nc1nnc(C(C)C)s1 (stereo not given),105,-0.62,i,-9,96
O=c1oc(-c2ccco2)nc2c1cnn2-c1ccccc1,95,-1.1,i,8,100
CCn1ncc(Br)c1C(=O)Nc1ccc(C(=O)OC(C)C)cc1,97,-0.58,i,3,91
COc1ccc(CN2CCNC(=O)C2CC(=O)N(C)Cc2nccn2C)cc1OC (stereo not given),x,0.65,i,0,x
C/C(=N/NC(=O)Nc1ccccc1)c1ccc(C)cc1,96,-0.4,i,51*,99
Cc1cc(C)c2nc(NNC(=O)c3ccc(S(=O)(=O)N4CCCCC4)cc3)sc2c1,8,-0.2,i,89*,12
CCN(CC)c1nc2c3c(nc4c(c3c1C#N)CC(=O)N4c1ccc(Cl)cc1)NC(C)=N2,87,-0.045,i,56*,98
COc1cc(/C=N/NC(=O)CSc2ccccn2)ccc1OC(C)C,x,0.88,x,x,x
COC(=O)C(C)N(C(=O)c1ccc(C(=O)c2ccccc2)cc1)c1c(C)cccc1C (stereo not given),50,0.068,i,99*,45
Cc1cc(/C=C2\C(=N)N3N=C(C(C)C)SC3=NC2=O)c(C)n1-c1ccccc1,x,2.9,i,0,x
Cc1sc2ncnc(N3CCCC(C)C3)c2c1C (stereo not given),x,-0.45,i,-10,x
CC1(C)CC2(CCO1)C(Nc1ccccc1)=NC(=S)N2c1ccccc1 (stereo not given),x,-0.17,x,x,x
Cc1ccc2nc(NC(=O)Cn3nc(C)c([N+](=O)[O-])c3C)sc2c1,95,-0.4,i,69*,105
CCOC(=O)C(Cc1ccc(O)cc1)NC(=O)CNC(=O)C(CC(C)C)NC(=O)OC(C)(C)C (stereo not given),101,2.7,i,57*,96
CCOc1ccc(C(C)=O)cc1CSC(=N)N,x,-0.088,i,-2,x
CCOC(=O)C(C)(C)NS(=O)(=O)c1ccc(Cl)c([N+](=O)[O-])c1,60,-0.26,i,6,77
O=C1/C(=C/c2ccc(O)c(O)c2)SC(=S)N1Nc1ccccc1,x,-1.8,i,78*,x
Fc1ccc(-n2[nH]nnc2=S)cc1N1CCCC1,115,-0.58,i,-2,102
O=C1C(=O)c2ccccc2C([O-])=C1[n+]1ccccc1,x,-0.46,x,x,x
COc1cc(/C=N/Nc2nc(C)cc(C)n2)ccc1OC(=O)c1ccco1,93,0.43,i,51*,97
Cc1c(C(=O)Nc2nccs2)sc2nc(-c3cccs3)cc(C(F)(F)F)c12,1.8*,0.8,i,34,2.2*
CC1CN(Cc2nc3c(c(=O)n(C)c(=O)n3C)n2CCc2ccccc2)CC(C)O1 (stereo not given),x,-0.76,i,5,x
Cc1nn(C2CCS(=O)(=O)C2)c(Cl)c1/C=C/C(=O)OCC(=O)c1cc(C)n(-c2ccc(F)cc2)c1C (stereo not given),19,1.3,i,98*,31
